Key:
[1] = target: 72 kDa type IV collagenase (Homo sapiens, UniProt P08253); assay: Inhibition of MMP2 after 30 mins
Procedure, shortened: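 Gelatinase A (MMP-2), synthesized substrate and inhibitor were dissolved together in 50 mmol/L sodium borate, pH 8.5, and incubated for 30 min at 37 °C. TNBS was used in the assay.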

HL-60 = assay: Cytotoxicity against human HL60 cells expressing aminopeptidase N after 72 hrs by MTT assay; type: functional, cell-based; settings: HL-60, 72 h
Procedure, shortened: (§1)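 Cells grown in RPMI1640 with 10% FBS at 37 °C under humidified 5% CO2. HL-60 cells have high APN expression and MDA-MB-231 cells have low expression. Plated at 10,000 cells/well and allowed 4 h in complete medium. Exposed for 72 h to five concentrations from 2000 down to […]. Proliferation read by MTT. Mean of three independent experiments.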

Aminopeptidase N = target: T1, Aminopeptidase N (Sus scrofa, UniProt P15145); assay: Inhibition of pig kidney microsome aminopeptidase N after 30 mins by UV-vis spectrophotometric analysis
T1 sequence (P15145 whole entry): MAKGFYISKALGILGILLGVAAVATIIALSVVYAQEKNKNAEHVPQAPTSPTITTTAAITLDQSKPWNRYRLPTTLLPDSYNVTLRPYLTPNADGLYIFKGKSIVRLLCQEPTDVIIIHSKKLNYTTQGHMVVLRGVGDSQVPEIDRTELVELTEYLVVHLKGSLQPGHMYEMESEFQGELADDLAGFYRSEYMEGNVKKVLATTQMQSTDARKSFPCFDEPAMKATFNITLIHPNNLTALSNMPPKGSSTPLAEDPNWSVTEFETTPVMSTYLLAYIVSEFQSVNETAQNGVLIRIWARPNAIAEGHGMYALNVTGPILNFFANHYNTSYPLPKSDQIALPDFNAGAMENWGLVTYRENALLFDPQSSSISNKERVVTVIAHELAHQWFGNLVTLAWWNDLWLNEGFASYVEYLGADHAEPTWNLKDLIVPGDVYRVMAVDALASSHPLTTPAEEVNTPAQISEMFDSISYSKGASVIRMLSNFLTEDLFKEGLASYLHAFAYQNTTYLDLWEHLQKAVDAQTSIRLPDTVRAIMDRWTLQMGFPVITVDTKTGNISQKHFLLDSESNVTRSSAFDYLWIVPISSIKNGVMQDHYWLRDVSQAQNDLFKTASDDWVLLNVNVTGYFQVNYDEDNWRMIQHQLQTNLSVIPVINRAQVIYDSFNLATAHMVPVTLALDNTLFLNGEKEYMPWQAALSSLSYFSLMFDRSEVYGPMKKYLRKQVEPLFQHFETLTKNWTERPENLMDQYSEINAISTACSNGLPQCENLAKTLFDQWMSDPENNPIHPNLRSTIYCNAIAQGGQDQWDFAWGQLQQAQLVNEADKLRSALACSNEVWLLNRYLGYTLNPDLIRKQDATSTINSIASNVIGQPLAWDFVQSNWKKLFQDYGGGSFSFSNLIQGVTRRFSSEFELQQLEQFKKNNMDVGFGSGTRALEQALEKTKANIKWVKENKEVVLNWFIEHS
Procedure, shortened: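 Enzyme was porcine kidney microsomal aminopeptidase at 4 mg/ml final, with L-Leu-p-nitroanilide as substrate. Inhibitor solutions were made in assay buffer adjusted to pH 7.5. Inhibitors were preincubated with enzyme for 30 min at room temperature.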

MDA-MB-231 = assay: Cytotoxicity against human MDA-MB-231 cells after 72 hrs by MTT assay; type: functional, cell-based; settings: MDA-MB-231, 72 h; procedure, shortened: as §1

Chain of 72 kDa type IV collagenase (P08253 whole entry): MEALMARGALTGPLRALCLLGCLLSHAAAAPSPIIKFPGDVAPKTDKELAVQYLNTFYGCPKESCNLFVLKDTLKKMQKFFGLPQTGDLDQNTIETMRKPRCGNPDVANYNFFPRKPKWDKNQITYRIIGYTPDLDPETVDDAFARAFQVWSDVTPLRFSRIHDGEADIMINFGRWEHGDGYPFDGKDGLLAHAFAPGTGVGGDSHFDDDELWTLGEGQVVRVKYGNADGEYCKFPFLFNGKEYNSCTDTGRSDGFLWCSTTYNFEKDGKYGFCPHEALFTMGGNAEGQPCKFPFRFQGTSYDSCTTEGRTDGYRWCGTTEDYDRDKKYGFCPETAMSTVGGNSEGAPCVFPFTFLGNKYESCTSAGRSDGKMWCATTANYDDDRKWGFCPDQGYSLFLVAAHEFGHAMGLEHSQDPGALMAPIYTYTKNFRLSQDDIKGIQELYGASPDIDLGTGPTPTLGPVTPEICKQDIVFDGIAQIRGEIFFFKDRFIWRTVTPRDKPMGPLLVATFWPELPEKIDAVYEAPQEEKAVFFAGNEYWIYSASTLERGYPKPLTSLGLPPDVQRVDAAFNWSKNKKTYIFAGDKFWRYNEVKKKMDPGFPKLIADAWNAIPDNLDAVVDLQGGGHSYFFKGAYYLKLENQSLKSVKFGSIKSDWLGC

Compound | IC50 [1] [µM] | IC50 (HL-60) [mM] | IC50 (Aminopeptidase N) [µM] | IC50 (MDA-MB-231) [mM]
Cc1ccc(NC(=O)CN2C(=O)CC[C@H](NC(=O)[C@@H](N)Cc3ccccc3)C2=O)c(C)c1 | 8.27 | 1.97 | 5 | 8.59
CC(C)[C@H](NC(=O)CN1C(=O)CC[C@H](NC(=O)[C@@H](N)Cc2ccccc2)C1=O)C(=O)OCc1ccccc1 | 18.5 | – | 30.1 | –
CC(C)[C@H](NC(=O)CN1C(=O)CC[C@H](NC(=O)[C@@H](N)Cc2ccccc2)C1=O)C(=O)O | > 1000 | – | 13.3 | –
NC(Cc1ccccc1)C(=O)N[C@H]1CCC(=O)N(CC(=O)N[C@@H](CCC(=O)O)C(=O)O)C1=O (single isomer, unassigned) | > 1000 | – | 12.6 | –
NC(Cc1ccccc1)C(=O)N[C@H]1CCC(=O)N(CC(=O)NCCC(=O)OCc2ccccc2)C1=O (single isomer, unassigned) | 127 | – | 49.7 | –
N[C@@H](Cc1ccccc1)C(=O)N[C@H]1CCC(=O)N(CC(=O)N[C@@H](Cc2ccccc2)C(=O)OCc2ccccc2)C1=O | 12 | 2.54 | 6.48 | 10.2
CC(C)C[C@H](NC(=O)CN1C(=O)CC[C@H](NC(=O)[C@@H](N)Cc2ccccc2)C1=O)C(=O)O | > 1000 | 5.21 | 8.42 | 14.4
C[C@H](NC(=O)CN1C(=O)CC[C@H](NC(=O)[C@@H](N)Cc2ccccc2)C1=O)C(=O)O | 155 | – | 110 | –
CC(C)C[C@H](NC(=O)[C@@H](O)[C@H](N)Cc1ccccc1)C(=O)O [UBENIMEX] | 157 | 1.13 | – | 8.59
CC(C)C[C@H](NC(=O)CN1C(=O)CC[C@H](NC(=O)[C@@H](N)Cc2ccccc2)C1=O)C(=O)OCc1ccccc1 | 121 | – | 30.2 | –
N[C@@H](Cc1ccccc1)C(=O)N[C@H]1CCC(=O)N(CC(=O)N[C@@H](CCC(=O)OCc2ccccc2)C(=O)OCc2ccccc2)C1=O | 272 | – | 91.4 | –
N[C@@H](Cc1ccccc1)C(=O)N[C@H]1CCC(=O)N(CC(=O)Nc2ccc(F)cc2)C1=O | 122 | – | 252 | –
C[C@H](NC(=O)CN1C(=O)CC[C@H](NC(=O)[C@@H](N)Cc2ccccc2)C1=O)C(=O)OCc1ccccc1 | 129 | – | 91.6 | –
NC(Cc1ccccc1)C(=O)N[C@H]1CCC(=O)N(CC(=O)NCC(=O)NO)C1=O (single isomer, unassigned) | 141 | – | 304 | –
N[C@@H](Cc1ccccc1)C(=O)N[C@H]1CCC(=O)N(CC(=O)Nc2ccc(Br)cc2)C1=O | 71.6 | – | 74 | –
N[C@@H](Cc1ccccc1)C(=O)N[C@H]1CCC(=O)N(CC(=O)Nc2ccc(F)c(F)c2)C1=O | 46.9 | – | 53.4 | –
N[C@@H](Cc1ccccc1)C(=O)N[C@H]1CCC(=O)N(CC(=O)NCC(=O)O)C1=O | 107 | – | 38.7 | –
N[C@@H](Cc1ccccc1)C(=O)N[C@H]1CCC(=O)N(CC(=O)Nc2ccccc2F)C1=O | 62.7 | – | 245 | –
N[C@@H](Cc1ccccc1)C(=O)N[C@H]1CCC(=O)N(CC(=O)N[C@@H](Cc2ccccc2)C(=O)O)C1=O | 316 | – | 66.4 | –
N[C@@H](Cc1ccccc1)C(=O)N[C@H]1CCC(=O)N(CC(=O)Nc2ccc(F)c(Cl)c2)C1=O | 131 | – | 170 | –
NC(Cc1ccccc1)C(=O)N[C@H]1CCC(=O)N(CC(=O)NCCC(=O)O)C1=O (single isomer, unassigned) | 22.7 | – | 12.8 | –
N[C@@H](Cc1ccccc1)C(=O)N[C@H]1CCC(=O)N(CC(=O)NCC(=O)OCc2ccccc2)C1=O | 454 | – | 13.4 | –
N[C@@H](Cc1ccccc1)C(=O)N[C@H]1CCC(=O)N(CC(=O)Nc2cccc(Cl)c2)C1=O | 60.4 | 2.22 | 6.92 | 9.48
COc1ccc(NC(=O)CN2C(=O)CC[C@H](NC(=O)[C@@H](N)Cc3ccccc3)C2=O)cc1 | > 1000 | – | 178 | –

— ChEMBL document CHEMBL1212859, “Novel aminopeptidase N (APN/CD13) inhibitors derived from 3-phenylalanyl-N'-substituted-2,6-piperidinedione” (Bioorg Med Chem, 2010)
